Most compounds without a hit are left out; they make up all but 11% or so of the library.
L major viab = Leishmania major promastigote growth inhibition. Leishmania major promastigotes, resazurin fluorescence viability. inhibition, % at 10 µM. hit rate 9% among 200,000. AID 1063;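 further: promastigotes grown with compound for 44 hours at 28 °C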
WT yeast gro inh = growth inhibition of WT yeast, mitochondrial fusion screen. mitochondrial fusion phenotypic screen, WT strain. inhibition, % at 10 µM. hit rate 2.1% among 190,000; in the data active means inhibition above about 58%; tested in S. cerevisiae
Diaphorase act = activates diaphorase or chemically reduces, flagging diaphorase assay artifacts | Diaphorase/resazurin coupled assay, resorufin fluorescence, 16 min; stronger effect = higher value; 1 = vehicle wells, 0 = NADH-free wells | activation factor at 20 µM | hit rate 0.005% among 190,000 | AID 1229;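 active means diaphorase activity raised at least twofold by the compound at 20 µM; inactive means activation factor below 2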
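Measured by – red resorufin fluorescence at 544/590 nm excitation/emission · Test system – Clostridium kluyveri diaphorase, purified enzyme · Incubation – reaction time 16 min, room temperature · Buffer or medium – 50 mM HEPES pH 7.4 with 4.542 mM MgCl2, 0.005% Tween 20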
G6PDH CS = counter-screen for G6PDH assay hits: L. mesenteroides G6PDH inhibition. Purified L. mesenteroides G6PDH, diaphorase/resazurin coupled fluorescence, 45 min. AID 1020. hit rate 0.12% among 200,000. inhibition, % at 5 µM
Diaph inh CS = inhibits diaphorase or chemically oxidizes, flagging diaphorase assay artifacts | diaphorase resazurin-to-resorufin fluorescence, NADH, 16 min; bacterial (C. kluyveri) enzyme, not human | inhibition, % at 20 µM | hit rate 0.69% among 190,000;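 active means primary screen inhibition at 20 µM above a set limit, cut at about 50% in these data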;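 further: plate controls were DMSO with full reaction for no effect and wells lacking NADH for full effect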
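Assay system: diaphorase enzyme from Clostridium kluyveri. Quantity: enzyme working solution with 0.14 U/mL diaphorase. Schedule: reaction incubation of 16 min at room temperature. Technique: resorufin fluorescence, excitation 544 nm, emission 590 nm. Controls: No-NADH positive control and DMSO neutral control.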
* = called active by the depositor. Unless noted, no stated cut-off is given here; in the data, active means inhibition above about 50%; inactive means the rest.

`C(=N\Nc1nc2ccccc2[nH]1)/c1cccs1` gave L major viab 98.1*, WT yeast gro inh -2.9, Diaphorase act 0.9, G6PDH CS 9.9 and Diaph inh CS 6.1.
`COc1ccccc1NC(=S)NCCc1c[nH]c2ccccc12` gave L major viab 0.8, WT yeast gro inh 8.9, Diaphorase act 0.8, G6PDH CS 7.6 and Diaph inh CS 19.8.
For NC(=S)N/N=C/c1coc2c(ccc3ccccc32)c1=O the results were L major viab -7.1, WT yeast gro inh -2.8, Diaphorase act 0.8, G6PDH CS -8.1 and Diaph inh CS 17.8.
CC(C)OC(=O)c1ccc(NC(=O)c2ccco2)cc1 was read as L major viab 55.6*, WT yeast gro inh -9.8, Diaphorase act 0.9, G6PDH CS 5.3 and Diaph inh CS 11.4.
Screening CCOC(=O)CC1C(=O)NCCN1C(=O)c1sc2ccccc2c1Cl (configuration not stated) returned L major viab -4.2, WT yeast gro inh -3.8, Diaphorase act 0.9, G6PDH CS 6.7 and Diaph inh CS 8.8.
For COc1ccc(CCN=C(N)NS(=O)(=O)c2cccs2)cc1 the results were L major viab -7.6, WT yeast gro inh -15.0, Diaphorase act 1.1, G6PDH CS 10.8 and Diaph inh CS -9.4.
O=C(COc1ccc(Cl)cc1)N/N=C/CCc1ccccc1 was read as L major viab -9.4, WT yeast gro inh -6.5, Diaphorase act 0.9, G6PDH CS 6.0 and Diaph inh CS 11.6.
COc1ccc(NC(=S)NCCC(c2ccccc2)c2ccccc2)c(OC)c1 was read as L major viab 4.9, WT yeast gro inh 65.3*, Diaphorase act 0.9, G6PDH CS -16.9 and Diaph inh CS 11.7.
Cc1ccc(NC(=O)C(OC(=O)c2ccc(O)cc2)c2ccccc2)cc1Cl (configuration not stated) was read as L major viab 4.5, WT yeast gro inh 89.2*, Diaphorase act 0.8, G6PDH CS -1.4 and Diaph inh CS 24.6.
Screening CCn1c(COc2ccccc2)nnc1SCc1ccc(C#N)cc1 returned L major viab 30.2, WT yeast gro inh 2.4, Diaphorase act 0.9, G6PDH CS 1.6 and Diaph inh CS 13.6.
`Cn1c(=O)c(C(=O)COC(=O)c2cc(-c3ccccc3)nc3ccccc23)c(N)n(Cc2ccccc2)c1=O` gave L major viab 100.1*, WT yeast gro inh 6.7, Diaphorase act 0.9, G6PDH CS 15.0 and Diaph inh CS 10.0.
Screening CN(C)CC/C=C1\c2ccccc2Sc2ccc(Cl)cc21 returned L major viab 64.2*, WT yeast gro inh 86.8*, Diaphorase act 1, G6PDH CS 10.8 and Diaph inh CS 3.3.
Cc1nc2cc(NS(=O)(=O)c3c(C)c(C)cc(C)c3C)ccc2s1 was read as L major viab 18.8, WT yeast gro inh 68.5*, Diaphorase act 0.9, G6PDH CS 2.2 and Diaph inh CS 8.6.
For [N-]=[N+]=CC(=O)c1ccnc(C(=O)C=[N+]=[N-])c1 the results were L major viab -1.8, WT yeast gro inh -0.7, Diaphorase act 0.8, G6PDH CS 1.1 and Diaph inh CS 15.0.
Cc1cc(C)c(NC2=NCC(=O)N2C2CCCCC2)c(C)c1 was read as L major viab 12.2, WT yeast gro inh 68.3*, Diaphorase act 0.9, G6PDH CS 20.3 and Diaph inh CS 10.4.
Screening CCOc1ccccc1OCCOc1cccc(C(F)(F)F)c1 returned L major viab -3.5, WT yeast gro inh 17.7, Diaphorase act 0.8, G6PDH CS 1.6 and Diaph inh CS 17.9.
Cc1cccc(C(=O)NC2C(=O)NNC2c2ccc(Cl)cc2)c1 (configuration not stated) was read as L major viab 3.8, WT yeast gro inh -6.2, Diaphorase act 0.5, G6PDH CS 12.8 and Diaph inh CS 51.6*.
CCN(CC)CCOC(=O)c1cccc(OC)c1 was read as L major viab -4.7, WT yeast gro inh -2.0, Diaphorase act 0.9, G6PDH CS 18.1 and Diaph inh CS 11.3.
Screening CCn1c2ccccc2c2cc(NC(=O)CSc3nnc(-c4ccc(OC)c(OC)c4)n3N)ccc21 returned L major viab 94.9*, WT yeast gro inh -0.6, Diaphorase act 0.9, G6PDH CS 4.3 and Diaph inh CS 10.4.
For Cc1ccc(C)c(N=Nc2nc3ccccc3n2C)c1 the results were L major viab 82.5*, WT yeast gro inh 82.4*, Diaphorase act 1, G6PDH CS 4.5 and Diaph inh CS 4.0.
COc1ccc2cc(C(c3nnnn3C(C)(C)C)N3CCSCC3)c(=O)[nH]c2c1 (configuration not stated) was read as L major viab -6.0, WT yeast gro inh -7.0, Diaphorase act 0.7, G6PDH CS -6.1 and Diaph inh CS 31.1.
For CCCCc1ccc(S(=O)(=O)N2CCN(C(=O)c3ccco3)CC2)cc1 the results were L major viab -4.3, WT yeast gro inh 16.4, Diaphorase act 0.9, G6PDH CS -4.2 and Diaph inh CS 12.9.
`CN(Cc1cn(-c2ccccc2)nc1-c1cc2ccccc2o1)C(=O)CCC(=O)O` gave L major viab -3.0, WT yeast gro inh -5.6, Diaphorase act 1, G6PDH CS -0.1 and Diaph inh CS 0.0.
For N#Cc1c(NC(=S)NC(=O)C2CCCC2)sc2c1CCCCC2 the results were L major viab 24.6, WT yeast gro inh 66.4*, Diaphorase act 0.9, G6PDH CS -12.9 and Diaph inh CS 12.8.
O=C(Nc1c2c(nc3c1CCC3)CCCC2)c1ccccn1 was read as L major viab 0.6, WT yeast gro inh -10.0, Diaphorase act 0.9, G6PDH CS 8.7 and Diaph inh CS 13.7.
For COC(=O)c1sccc1NC(=S)N1CCN(C)CC1 the results were L major viab 5.2, WT yeast gro inh 1.2, Diaphorase act 0.9, G6PDH CS 3.9 and Diaph inh CS 12.5.
For CCCCn1c(=O)nc2n(-c3ccccc3)c3ccccc3cc-2c1=O the results were L major viab -3.5, WT yeast gro inh -7.8, Diaphorase act 1, G6PDH CS 8.4 and Diaph inh CS -2.1.
Screening COC(=O)C(NC(=O)c1ccc(F)cc1)(Nc1ncc(S(=O)(=O)c2ccc([N+](=O)[O-])cc2)s1)C(F)(F)F (configuration not stated) returned L major viab 58.1*, WT yeast gro inh 9.4, Diaphorase act 0.8, G6PDH CS 2.5 and Diaph inh CS 16.7.
Screening O=C(Nc1ccon1)c1cccc(S(=O)(=O)N2CCCC2)c1 returned L major viab -0.9, WT yeast gro inh -20.3, Diaphorase act 0.8, G6PDH CS -0.2 and Diaph inh CS 15.2.
`CCO[C@H]1OC(C(=O)N2CCN(Cc3ccccc3)CC2)=C[C@@H](C2CCCCC2)[C@@H]1CCCO` gave L major viab 4.1, WT yeast gro inh 23.6, Diaphorase act 1, G6PDH CS 8.4 and Diaph inh CS 2.3.
Screening CCn1c(CNC(=O)c2ccccc2)nc2ccccc21 returned L major viab -1.0.

From PubChem
